Data set [1] can be described thus: Inhibition of GST-tagged recombinant human full length PI4K3beta expressed in insect cells preincubated for 15 mins followed by addition of cold ATP/gamma32P-ATP measured after 30 mins in presence of MgCl2. An outline of the steps:
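Membrane-capture radiometric assay. Purchased enzyme, final 2.5 nM. Enzyme preincubated 15 min with inhibitor (diluted in 10% DMSO), then 30 min reaction. Final: 20 mM Bis-Tris propane pH 7.5, 10 mM MgCl2, 0.075 mM Triton X-100, 0.5 mM EGTA, 1 mM DTT, 100 µM PI in PI:DOPS:DOPC, 500 ng/µL BSA, 2% DMSO, 10 µM ATP, 1 uCi γ32P-ATP. Product spotted on nitrocellulose, washed in 1M NaCl/1% phosphoric acid, phosphorimaged.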

The target of data set [2] is Phosphatidylinositol 4,5-bisphosphate 3-kinase catalytic subunit gamma isoform (Homo sapiens, UniProt P48736). The data set is described as follows: Inhibition of histidine-tagged recombinant human full length PI3Kgamma expressed in insect cells preincubated for 15 mins followed by addition of cold ATP/gamma32P-ATP measured after 15 mins in presence of MgCl2.
In data set [3] the target is Phosphatidylinositol 3-kinase catalytic subunit type 3 (Homo sapiens, UniProt Q8NEB9). The data set is described as follows: Inhibition of GST-tagged recombinant human full length VPS34 expressed in baculovirus preincubated for 15 mins followed by addition of cold ATP/gamma32P-ATP measured after 1 hr in presence of MnCl2. An outline of the steps:
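Radiometric membrane-capture assay, 10 nM purchased vps34, 15 min preincubation with inhibitor, then 1 h reaction. Final: 50 mM HEPES pH 7.5, 0.1% CHAPS, 2mM MnCl2, 1 mM EGTA, 2 mM DTT, 100 µM PI in PI:DOPS:DOPC, 500 ng/µL BSA, 2% DMSO, 10 µM ATP, 2.5 uCi γ32P-ATP; spots washed, phosphorimaged.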

Data set [4] deals with Hepatitis C virus. The data set is described as follows: Antiviral activity against HCV genotype 2a J6/JFH1 infected in human Huh7.5 cells after 3 days by gaussia luciferase assay. Conditions: subtype 2a J6/JFH1, Huh-7, 72 h. The class given is functional, organism-based, Hepacivirus hominis. An outline of the steps:
(§1)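 Huh7.5 cells stably infected with J6/JFH1-GLuc, kept in DMEM/10% FBS, glutamine, NEAA, pen/strep at 37 °C, 5% CO2. 10,000 cells/well; serially diluted compound added 1 h after plating; 3-day incubation. Replication read as Gaussia luciferase activity in supernatant; viability by Presto Blue.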

The nature of data set [5]: Cytotoxicity against human Huh7.5 cells after 3 days by presto blue assay. It counts as cell-based, Huh-7. An outline of the steps: as §1
Data set [6] has as its target Phosphatidylinositol 4,5-bisphosphate 3-kinase catalytic subunit alpha isoform (Homo sapiens, UniProt P42336). The data set is described as follows: Inhibition of N-terminal histidine6-tagged recombinant human full length PI3Kalpha expressed in baculovirus infected Sf21 insect cells preincubated for 15 mins followed by addition of cold ATP/gamma32P-ATP measured after 15 mins. The procedure, abridged: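 Radiometric membrane-capture lipid kinase assay. Enzyme premixed with PIP2:DOPS:DOPC vesicles and BSA. Inhibitor diluted in 10% DMSO/kinase buffer, preincubated 15 min, then cold ATP plus γ32P-ATP added and run 15 min. Final conditions: 50mM HEPES pH 7.5, 100mM NaCl, 0.03% CHAPS, 10mM MgCl2, 1mM EGTA, 2mM DTT, 3.3nM PI3Kα, 80µM PIP2, 500ng/µL BSA, 2% DMSO, 10µM ATP, 2uCi γ32P-ATP. Product spotted onto nitrocellulose, washed in 1M NaCl/1% phosphoric acid, phosphorimaged.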

Data set [7] can be described thus: Inhibition of N-terminal flag-tagged recombinant human full length PI4K3alpha expressed in baculovirus infected Sf21 insect cells preincubated for 15 mins followed by addition of cold ATP/gamma32P-ATP measured after 25 mins. An outline of the steps:
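Purchased PI4KIIIα at 1.2 nM; 15 min inhibitor preincubation, 25 min reaction in 20 mM Bis-Tris propane pH 7.5, 10 mM MgCl2, 0.075 mM Triton X-100, 0.5 mM EGTA, 1 mM DTT, 100 µM PI (PI:DOPS:DOPC), 500 ng/µL BSA, 2% DMSO, 10 µM ATP, 2 uCi γ32P-ATP. Radiolabel captured on nitrocellulose, phosphorimaged.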

Data set [8] deals with Phosphatidylinositol 4-kinase type 2-alpha (Homo sapiens) (UniProt Q9BTU6). The data set is described as follows: Inhibition of flag-tagged recombinant PI4K2alpha (unknown origin) transfected in HEK293T cells upto 20 uM preincubated for 15 mins followed by addition of cold ATP/gamma32P-ATP measured after 25 mins. It counts as cell-based. Conditions: HEK-293T. An outline of the steps:
(§2)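 Enzymes cloned from DNASU plasmids, FLAG-tagged, transfected into HEK293T and FLAG-immunoprecipitated, eluted with FLAG peptide. 15 min inhibitor preincubation, 25 min reaction in 20 mM Bis-Tris propane pH 7.5, 10 mM MgCl2, 0.075 mM Triton X-100, 0.5 mM EGTA, 1 mM DTT, 100 µM PI, 500 ng/µL BSA, 2% DMSO, 10 µM ATP, 2 uCi γ32P-ATP; phosphorimaging.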

Data set [9] deals with Phosphatidylinositol 4-kinase type 2-beta (Homo sapiens) (UniProt Q8TCG2). The data set can be described thus: Inhibition of flag-tagged recombinant PI4K2beta (unknown origin) transfected in HEK293T cells upto 20 uM preincubated for 15 mins followed by addition of cold ATP/gamma32P-ATP measured after 25 mins. The class given is cell-based. The settings on record: HEK-293T. The procedure, abridged: as §2

In data set [10] the target is Phosphatidylinositol 4,5-bisphosphate 3-kinase catalytic subunit beta isoform (Homo sapiens) (UniProt P42338). The data set can be described thus: Inhibition of N-terminal histidine-tagged recombinant human full length PI3Kbeta expressed in baculovirus infected Sf9 insect cells upto 20 uM preincubated for 15 mins followed by addition of cold ATP/gamma32P-ATP measured after 15 mins. An outline of the steps:
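PI3Kβ 0.6 nM final; inhibitor preincubated 15 min, reaction 15 min. Final: 50 mM HEPES pH 7.5, 100 mM NaCl, 0.03% CHAPS, 10 mM MgCl2, 1 mM EGTA, 2 mM DTT, 80 µM PIP2 (PIP2:DOPS:DOPC), 500 ng/µL BSA, 2% DMSO, 10 µM ATP, 2 uCi γ32P-ATP; membrane capture, phosphorimaging.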

One may read the IC50 as the concentration needed to halve the response being measured. What is called CC50 is the concentration giving 50% cytotoxicity. A low value points to harm at low concentration. By inhibition is commonly meant the relative decrease from the control value, in per cent.

Molecules are shown by their SMILES.

Phosphatidylinositol 4-kinase type 2-beta (Homo sapiens), sequence (Q8TCG2 whole entry): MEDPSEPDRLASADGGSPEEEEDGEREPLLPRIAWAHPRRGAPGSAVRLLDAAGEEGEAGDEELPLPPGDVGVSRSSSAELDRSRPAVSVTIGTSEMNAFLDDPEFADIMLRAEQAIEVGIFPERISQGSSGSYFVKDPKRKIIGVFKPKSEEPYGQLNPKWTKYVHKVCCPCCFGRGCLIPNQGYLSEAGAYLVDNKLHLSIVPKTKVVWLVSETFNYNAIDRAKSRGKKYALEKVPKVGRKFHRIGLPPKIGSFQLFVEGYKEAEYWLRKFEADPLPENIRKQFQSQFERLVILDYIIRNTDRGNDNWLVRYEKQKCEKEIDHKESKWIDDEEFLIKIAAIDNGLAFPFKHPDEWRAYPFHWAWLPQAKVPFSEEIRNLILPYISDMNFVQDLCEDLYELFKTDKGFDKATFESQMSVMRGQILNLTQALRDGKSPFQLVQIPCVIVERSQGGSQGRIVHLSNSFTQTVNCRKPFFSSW
Phosphatidylinositol 4,5-bisphosphate 3-kinase catalytic subunit alpha isoform, sequence (P42336 whole entry, canonical isoform): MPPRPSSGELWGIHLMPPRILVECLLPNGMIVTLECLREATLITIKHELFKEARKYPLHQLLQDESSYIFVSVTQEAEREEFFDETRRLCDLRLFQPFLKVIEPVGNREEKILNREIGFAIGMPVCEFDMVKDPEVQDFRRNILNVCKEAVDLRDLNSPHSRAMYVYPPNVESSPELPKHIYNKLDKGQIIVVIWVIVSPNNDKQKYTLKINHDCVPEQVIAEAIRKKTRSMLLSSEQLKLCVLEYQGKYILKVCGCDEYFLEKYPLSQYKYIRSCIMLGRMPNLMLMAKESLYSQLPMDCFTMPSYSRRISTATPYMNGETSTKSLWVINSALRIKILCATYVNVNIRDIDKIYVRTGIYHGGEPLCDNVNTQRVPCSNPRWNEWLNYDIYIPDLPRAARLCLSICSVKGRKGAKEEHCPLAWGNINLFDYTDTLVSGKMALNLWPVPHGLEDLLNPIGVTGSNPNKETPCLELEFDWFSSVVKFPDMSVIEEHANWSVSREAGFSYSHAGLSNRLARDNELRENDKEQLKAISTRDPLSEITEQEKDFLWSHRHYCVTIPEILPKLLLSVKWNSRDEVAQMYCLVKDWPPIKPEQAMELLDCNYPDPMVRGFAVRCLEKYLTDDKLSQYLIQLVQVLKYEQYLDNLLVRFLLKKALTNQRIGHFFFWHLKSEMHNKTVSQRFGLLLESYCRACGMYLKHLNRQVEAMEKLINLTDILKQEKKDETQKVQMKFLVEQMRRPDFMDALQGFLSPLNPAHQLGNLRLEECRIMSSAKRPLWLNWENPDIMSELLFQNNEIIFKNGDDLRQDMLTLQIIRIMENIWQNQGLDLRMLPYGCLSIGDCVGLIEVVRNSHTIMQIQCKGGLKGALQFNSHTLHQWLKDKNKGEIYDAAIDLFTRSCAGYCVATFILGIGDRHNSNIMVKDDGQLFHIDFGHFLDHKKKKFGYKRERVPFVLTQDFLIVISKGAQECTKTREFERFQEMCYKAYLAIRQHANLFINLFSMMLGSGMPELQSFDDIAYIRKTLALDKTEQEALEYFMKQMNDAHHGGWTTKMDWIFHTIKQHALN
Phosphatidylinositol 4,5-bisphosphate 3-kinase catalytic subunit gamma isoform, sequence (P48736 whole entry, canonical isoform): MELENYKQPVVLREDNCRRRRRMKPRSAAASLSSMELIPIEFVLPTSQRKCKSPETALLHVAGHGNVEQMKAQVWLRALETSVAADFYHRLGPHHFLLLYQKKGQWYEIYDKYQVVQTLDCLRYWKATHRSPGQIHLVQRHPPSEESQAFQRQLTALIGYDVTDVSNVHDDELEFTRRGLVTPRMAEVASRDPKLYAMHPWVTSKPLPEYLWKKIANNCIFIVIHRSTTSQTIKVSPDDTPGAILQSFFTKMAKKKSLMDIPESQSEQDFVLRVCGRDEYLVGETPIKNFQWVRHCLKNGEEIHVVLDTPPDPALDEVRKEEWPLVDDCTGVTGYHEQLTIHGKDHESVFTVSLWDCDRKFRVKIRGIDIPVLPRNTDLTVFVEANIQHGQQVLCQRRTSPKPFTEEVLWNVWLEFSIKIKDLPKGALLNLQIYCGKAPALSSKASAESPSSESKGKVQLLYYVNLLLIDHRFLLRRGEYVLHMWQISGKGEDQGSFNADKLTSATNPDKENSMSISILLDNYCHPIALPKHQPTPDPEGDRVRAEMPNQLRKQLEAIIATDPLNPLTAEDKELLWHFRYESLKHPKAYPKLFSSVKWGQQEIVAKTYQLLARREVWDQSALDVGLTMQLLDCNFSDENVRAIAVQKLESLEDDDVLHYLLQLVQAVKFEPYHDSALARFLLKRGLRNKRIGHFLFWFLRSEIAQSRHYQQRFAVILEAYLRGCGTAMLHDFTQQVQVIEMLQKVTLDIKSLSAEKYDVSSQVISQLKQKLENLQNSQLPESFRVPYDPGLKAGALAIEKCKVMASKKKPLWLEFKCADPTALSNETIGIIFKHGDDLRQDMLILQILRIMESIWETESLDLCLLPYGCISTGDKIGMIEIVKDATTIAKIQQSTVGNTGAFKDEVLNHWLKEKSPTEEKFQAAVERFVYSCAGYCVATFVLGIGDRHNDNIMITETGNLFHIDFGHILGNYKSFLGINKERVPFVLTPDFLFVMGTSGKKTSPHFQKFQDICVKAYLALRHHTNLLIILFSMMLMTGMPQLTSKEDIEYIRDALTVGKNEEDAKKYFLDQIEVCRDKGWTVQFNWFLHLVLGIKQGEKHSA
Phosphatidylinositol 3-kinase catalytic subunit type 3, sequence (Q8NEB9 whole entry): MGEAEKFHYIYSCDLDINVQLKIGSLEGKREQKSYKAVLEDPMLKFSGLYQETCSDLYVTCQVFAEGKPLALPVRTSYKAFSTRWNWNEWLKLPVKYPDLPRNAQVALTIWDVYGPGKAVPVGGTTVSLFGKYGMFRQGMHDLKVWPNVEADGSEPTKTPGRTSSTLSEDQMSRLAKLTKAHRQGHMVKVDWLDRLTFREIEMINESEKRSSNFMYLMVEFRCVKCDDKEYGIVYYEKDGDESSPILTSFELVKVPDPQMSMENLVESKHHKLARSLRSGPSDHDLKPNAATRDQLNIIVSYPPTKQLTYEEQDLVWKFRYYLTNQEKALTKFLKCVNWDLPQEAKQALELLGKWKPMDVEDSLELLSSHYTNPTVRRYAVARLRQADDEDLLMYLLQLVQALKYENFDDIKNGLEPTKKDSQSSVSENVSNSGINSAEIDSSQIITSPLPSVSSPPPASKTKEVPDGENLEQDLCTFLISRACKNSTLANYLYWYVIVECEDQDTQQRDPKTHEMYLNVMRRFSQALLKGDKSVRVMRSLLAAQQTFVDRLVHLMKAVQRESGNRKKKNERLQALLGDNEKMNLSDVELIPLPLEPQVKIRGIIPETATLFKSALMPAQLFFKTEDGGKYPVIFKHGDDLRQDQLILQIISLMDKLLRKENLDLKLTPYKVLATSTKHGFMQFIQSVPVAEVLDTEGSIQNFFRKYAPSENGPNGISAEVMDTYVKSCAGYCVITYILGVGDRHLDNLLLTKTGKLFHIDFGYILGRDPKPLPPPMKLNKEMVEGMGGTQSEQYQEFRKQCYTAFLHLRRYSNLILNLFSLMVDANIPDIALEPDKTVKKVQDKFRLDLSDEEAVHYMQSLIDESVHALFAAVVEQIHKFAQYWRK
Phosphatidylinositol 4,5-bisphosphate 3-kinase catalytic subunit beta isoform (Homo sapiens), sequence (P42338 whole entry, looked up, canonical isoform): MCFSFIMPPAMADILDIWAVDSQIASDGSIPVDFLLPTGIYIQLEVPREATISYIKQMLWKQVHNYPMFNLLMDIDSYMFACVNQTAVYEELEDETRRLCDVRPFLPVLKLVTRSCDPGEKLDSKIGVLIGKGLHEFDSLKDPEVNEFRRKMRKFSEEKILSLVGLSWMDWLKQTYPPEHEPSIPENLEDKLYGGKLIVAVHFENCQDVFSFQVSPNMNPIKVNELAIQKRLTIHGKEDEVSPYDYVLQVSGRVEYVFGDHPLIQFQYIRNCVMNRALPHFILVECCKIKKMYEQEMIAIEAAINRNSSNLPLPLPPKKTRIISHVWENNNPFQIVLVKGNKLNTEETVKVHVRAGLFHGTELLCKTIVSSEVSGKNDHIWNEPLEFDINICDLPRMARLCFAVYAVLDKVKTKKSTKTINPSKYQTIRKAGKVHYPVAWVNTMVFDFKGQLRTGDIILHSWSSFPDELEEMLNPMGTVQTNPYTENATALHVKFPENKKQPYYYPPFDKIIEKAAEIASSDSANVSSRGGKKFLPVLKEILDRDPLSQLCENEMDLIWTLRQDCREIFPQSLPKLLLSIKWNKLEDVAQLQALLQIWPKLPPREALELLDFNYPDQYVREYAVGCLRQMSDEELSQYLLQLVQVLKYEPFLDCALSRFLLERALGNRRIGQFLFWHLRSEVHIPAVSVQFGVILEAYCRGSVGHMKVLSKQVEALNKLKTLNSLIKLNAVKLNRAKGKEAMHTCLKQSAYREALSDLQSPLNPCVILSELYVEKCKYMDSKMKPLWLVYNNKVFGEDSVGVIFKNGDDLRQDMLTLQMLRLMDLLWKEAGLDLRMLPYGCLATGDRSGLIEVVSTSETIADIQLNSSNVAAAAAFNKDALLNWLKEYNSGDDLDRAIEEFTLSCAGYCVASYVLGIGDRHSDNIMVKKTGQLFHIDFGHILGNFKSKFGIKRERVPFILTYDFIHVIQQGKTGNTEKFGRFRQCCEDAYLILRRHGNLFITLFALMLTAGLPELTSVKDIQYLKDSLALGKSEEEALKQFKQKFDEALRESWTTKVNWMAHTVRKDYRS
Phosphatidylinositol 4-kinase type 2-alpha (Homo sapiens), sequence (Q9BTU6 whole entry): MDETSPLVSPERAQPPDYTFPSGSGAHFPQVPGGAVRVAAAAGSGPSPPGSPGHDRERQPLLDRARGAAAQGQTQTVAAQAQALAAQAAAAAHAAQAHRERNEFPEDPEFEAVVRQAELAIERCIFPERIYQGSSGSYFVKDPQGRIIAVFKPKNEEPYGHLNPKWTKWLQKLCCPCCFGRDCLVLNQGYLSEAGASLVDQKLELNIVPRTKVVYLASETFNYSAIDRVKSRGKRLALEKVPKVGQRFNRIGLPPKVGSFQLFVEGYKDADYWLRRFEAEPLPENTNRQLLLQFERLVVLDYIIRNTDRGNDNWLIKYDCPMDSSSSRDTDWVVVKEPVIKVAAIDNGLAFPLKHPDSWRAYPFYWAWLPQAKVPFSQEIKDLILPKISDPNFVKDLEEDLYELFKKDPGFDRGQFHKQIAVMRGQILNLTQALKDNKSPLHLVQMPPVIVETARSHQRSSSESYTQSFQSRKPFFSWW

For `COc1ccc(-c2sc(NC(=O)C(C)(C)C)nc2C)cc1S(=O)(=O)Nc1ccc(O)cc1`, the IC50 is 0.0036 µM in data set [1]; 20 µM in data set [2]; > 20 µM in [3]; 1.3 µM in [4]; 10 µM in data set [6]; 3 µM in data set [7]. Besides, the cytotoxic concentration (CC50) at 72 h in data set [5] was found to be 32 µM. In addition, the inhibition in data set [8], in [9] and in data set [10] was < 20% each time.
Consider `COc1ccc(-c2sc(NC(=O)C3CCCC3)nc2C)cc1S(=O)(=O)Nc1ccc(O)cc1`, for which the IC50 in data set [1] was 0.007 µM; in data set [2] it was 1.05 µM; in [3], > 20 µM; in data set [4], 0.63 µM; in data set [6], 2 µM; in data set [7], 2.6 µM. The CC50 at 72 h in data set [5] is 14 µM. The inhibition in data set [8], in data set [9] and in data set [10] was < 50% in each case.

Values taken from ChEMBL document CHEMBL3784974, “Design and Structural Characterization of Potent and Selective Inhibitors of Phosphatidylinositol 4 Kinase IIIβ” (J Med Chem, 2016).
